Positions count from the first letter of the chain named. Calls of active or inactive are those of the source. The rule behind the calls is not given here.

For experiment [1], the system named is T1, Alpha-crystallin A chain (Homo sapiens), P02489 [R116C].
T1 sequence (whole entry): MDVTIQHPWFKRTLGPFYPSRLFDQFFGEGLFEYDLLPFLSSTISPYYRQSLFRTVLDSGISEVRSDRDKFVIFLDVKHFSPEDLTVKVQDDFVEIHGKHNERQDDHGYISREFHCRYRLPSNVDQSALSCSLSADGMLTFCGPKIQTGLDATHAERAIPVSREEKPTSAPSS
The experiment is described as follows: Induction of redissolving of aggregated alpha-crystallin A R116C mutant (unknown origin) at 200 uM incubated for 24 hrs by ThT-fluorescence based assay. The procedure, abridged:
(§1)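 Purified mutant crystallin proteins, pre-formed into amyloid-like fibrils, were treated with compounds delivered in liposomes, with a liposome-only vehicle control. Redissolution was read as thioflavin T (ThT) fluorescence, n = 3.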

The subject of experiment [2] is T2, Alpha-crystallin A chain (Homo sapiens), P02489 [R116H].
T2 sequence (whole entry): T1 sequence (whole entry) with C116H
The experiment is described as follows: Induction of redissolving of aggregated alpha-crystallin A R116H mutant (unknown origin) at 200 uM incubated for 24 hrs by ThT-fluorescence based assay. The procedure, abridged:
as §1

In experiment [3] the test system is T3, Alpha-crystallin B chain (Homo sapiens), P02511 [R120G].
T3 sequence (whole entry): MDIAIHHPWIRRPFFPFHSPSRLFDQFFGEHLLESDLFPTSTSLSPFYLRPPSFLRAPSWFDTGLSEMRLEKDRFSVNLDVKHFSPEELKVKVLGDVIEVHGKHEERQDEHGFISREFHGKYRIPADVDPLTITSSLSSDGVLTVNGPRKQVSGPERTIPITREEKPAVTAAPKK
Briefly: Induction of redissolving of aggregated alpha-crystallin B R120G mutant (unknown origin) at 200 uM incubated for 24 hrs by ThT-fluorescence based assay. The essentials: as §1

For experiment [4], the system named is T4, Gamma-crystallin C (Homo sapiens), P07315 [G129C].
T4 sequence (whole entry): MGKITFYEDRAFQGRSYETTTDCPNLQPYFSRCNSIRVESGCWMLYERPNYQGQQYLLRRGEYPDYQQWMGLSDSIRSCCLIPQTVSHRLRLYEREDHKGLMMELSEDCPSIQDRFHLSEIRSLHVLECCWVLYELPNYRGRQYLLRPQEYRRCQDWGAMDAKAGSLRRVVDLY
Briefly: Induction of redissolving of aggregated gamma-crystallin C G129C mutant (unknown origin) at 200 uM incubated for 24 hrs by ThT-fluorescence based assay. The procedure, abridged:
as §1

The subject of experiment [5] is T5, Gamma-crystallin D (Homo sapiens), P07320 [W43R].
T5 sequence (whole entry): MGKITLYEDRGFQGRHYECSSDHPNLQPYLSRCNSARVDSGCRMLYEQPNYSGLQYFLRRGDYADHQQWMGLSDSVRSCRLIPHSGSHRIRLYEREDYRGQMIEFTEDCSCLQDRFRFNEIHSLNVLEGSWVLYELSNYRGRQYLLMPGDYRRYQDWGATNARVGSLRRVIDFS
Briefly: Induction of redissolving of aggregated gamma-crystallin D W43R mutant (unknown origin) at 200 uM incubated for 24 hrs by ThT-fluorescence based assay. The essentials:
as §1

Experiment [6] relates to T1, Alpha-crystallin A chain (Homo sapiens), P02489 [R116C]. The experiment is described as follows: Induction of redissolving of aggregated alpha-crystallin A R116C mutant (unknown origin) at 200 uM incubated for 24 hrs by transmission-electron-microscopy. The essentials:
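Pre-formed amyloid-like fibrils of mutant crystallin proteins were treated with compounds in liposomes or with a liposome vehicle. Fibrillar structures were then examined by negative-stain transmission electron microscopy.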

The subject of the next experiment is HeLa. The experiment is described as follows: Increase in cell viability of human HeLa cells transfected with peGFP-N1 at 0.04 to 4 uM incubated for 12 hrs by CCK8 assay. Format: functional, cell-based. (In general: Formazan colour is commonly taken as a measure of viable cells.)
For a further experiment, the species on record is Homo sapiens. The experiment is described as follows: Increase in cell viability of human HLE-B3 cells transfected with peGFP-N1 at 0.04 to 4 uM incubated for 12 hrs by CCK8 assay. Format: functional.
The test system of experiment [7] is T6, Alpha-crystallin A chain (Homo sapiens), P02489 [Y118D].
T6 sequence (whole entry): T1 sequence (whole entry) with C116R, Y118D
The experiment is described as follows: Inhibition of alpha-crystallin A Y118D mutant (unknown origin)-induced cytotoxicity in human HeLa cells assessed as increase in cell viability at 0.04 to 4 uM incubated for 12 hrs by CCK8 assay. Format: cell-based.

Experiment [8] has the same test system. Briefly: Inhibition of alpha-crystallin A Y118D mutant (unknown origin)-induced cytotoxicity in human HLE-B3 cells assessed as increase in cell viability at 0.04 to 4 uM incubated for 12 hrs by CCK8 assay. The format is cell-based.
Experiment [9] has as its system T3, Alpha-crystallin B chain (Homo sapiens), P02511 [R120G]. Briefly: Inhibition of alpha-crystallin B R120G mutant (unknown origin)-induced cytotoxicity in human HeLa cells assessed as increase in cell viability at 0.04 to 4 uM incubated for 12 hrs by CCK8 assay. The format is cell-based.
For experiment [10] the test system is unchanged. The experiment is described as follows: Inhibition of alpha-crystallin B R120G mutant (unknown origin)-induced cytotoxicity in human HLE-B3 cells assessed as increase in cell viability at 0.04 to 4 uM incubated for 12 hrs by CCK8 assay. Format: cell-based.
The subject of experiment [11] is T7, Beta-crystallin B2 (Homo sapiens), P43320 [V187E].
T7 sequence (whole entry): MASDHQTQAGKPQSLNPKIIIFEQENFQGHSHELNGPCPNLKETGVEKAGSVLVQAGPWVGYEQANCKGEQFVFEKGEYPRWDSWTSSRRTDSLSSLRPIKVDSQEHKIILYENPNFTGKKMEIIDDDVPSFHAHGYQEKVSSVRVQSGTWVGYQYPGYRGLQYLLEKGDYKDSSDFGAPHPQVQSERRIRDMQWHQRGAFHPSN
The experiment is described as follows: Inhibition of beta-crystallin B2 V187E mutant (unknown origin)-induced cytotoxicity in human HeLa cells assessed as increase in cell viability at 0.04 to 4 uM incubated for 12 hrs by CCK8 assay. The format is cell-based.

The test system is the same in experiment [12]. The experiment is described as follows: Inhibition of beta-crystallin B2 V187E mutant (unknown origin)-induced cytotoxicity in human HLE-B3 cells assessed as increase in cell viability at 0.04 to 4 uM incubated for 12 hrs by CCK8 assay. Format: cell-based.
Experiment [13] deals with T4, Gamma-crystallin C (Homo sapiens), P07315 [G129C]. The experiment is described as follows: Inhibition of gamma-crystallin C G129C mutant (unknown origin)-induced cytotoxicity in human HeLa cells assessed as increase in cell viability at 0.04 to 4 uM incubated for 12 hrs by CCK8 assay. Format: cell-based.
For experiment [14] the test system is unchanged. The experiment is described as follows: Inhibition of gamma-crystallin C G129C mutant (unknown origin)-induced cytotoxicity in human HLE-B3 cells assessed as increase in cell viability at 0.04 to 4 uM incubated for 12 hrs by CCK8 assay. Format: cell-based.
Experiment [15] concerns T5, Gamma-crystallin D (Homo sapiens), P07320 [W43R]. Briefly: Inhibition of gamma-crystallin D W43R mutant (unknown origin)-induced cytotoxicity in human HeLa cells assessed as increase in cell viability at 0.04 to 4 uM incubated for 12 hrs by CCK8 assay. The format is cell-based.
For experiment [16] the test system is unchanged. The experiment is described as follows: Inhibition of gamma-crystallin D W43R mutant (unknown origin)-induced cytotoxicity in human HLE-B3 cells assessed as increase in cell viability at 0.04 to 4 uM incubated for 12 hrs by CCK8 assay. The format is cell-based.

`C[C@H](CCCC(C)(C)O)[C@H]1CC[C@@]2(C)[C@@]34CC[C@H]5C(C)(C)/C(=N/O)CC[C@]5(C)[C@]3(CC[C@]12C)O4`: the result in experiment [1], in experiment [2], in [3], in experiment [4], in experiment [5] and in experiment [6] was inactive.

For `C[C@H](CCCC(C)(C)O)[C@H]1CC[C@@]2(C)C3=C(CC[C@]12C)[C@@]1(C)CCC(=O)C(C)(C)[C@@H]1CC3`, the result in the experiment with HeLa and in the experiment filed under Homo sapiens was Active. The inhibition entry in experiment [7], in experiment [8], in [9], in experiment [10], in [11] and in experiment [12] was “Active” in each case. For the same compound, the inhibition result in [13], in experiment [14], in experiment [15] and in [16] was “Active” each time.

For `C[C@H](CCCC(C)(C)O)[C@H]1CC[C@@]2(C)C3=C(CC[C@]12C)[C@@]1(C)C[C@@H](F)[C@H](O)C(C)(C)[C@@H]1CC3`, the result in the experiment on HeLa and in the experiment listed under Homo sapiens was Active. Moreover, the inhibition entry in experiment [7], in experiment [8], in [9], in [10], in experiment [11] and in [12] was “Active” in each case. In addition, the inhibition entry in experiment [13], in experiment [14], in experiment [15] and in [16] was “Active” in each case.

For the compound `C[C@H](CCCC(C)(C)O)[C@H]1CC[C@@]2(C)C3=CC[C@H]4C(C)(C)[C@@H](O)CC[C@]4(C)C3=CC[C@]12C`, the outcome in the experiment on HeLa and in the experiment filed under Homo sapiens was Active. In addition, the inhibition entry in [7], in [8], in experiment [9], in experiment [10], in [11] and in [12] was “Active” throughout. Moreover, the inhibition result in [13], in experiment [14], in experiment [15] and in experiment [16] was “Active” each time.

Consider `C[C@H](CCCC(C)(C)O)[C@H]1CC[C@@]2(C)C3=C(CC[C@]12C)[C@@]1(C)C[C@@H](F)[C@@H](O)C(C)(C)[C@@H]1CC3`, for which the outcome in the experiment on HeLa and in the experiment filed under Homo sapiens was Active. The inhibition entry in [7], in experiment [8], in experiment [9], in experiment [10], in experiment [11] and in experiment [12] was “Active” each time. Further, the inhibition entry in experiment [13], in experiment [14], in [15] and in experiment [16] was “Active” throughout.

Turning to `C[C@H](CCCC(C)(C)O)[C@H]1CC[C@@]2(C)C3=C(CC[C@]12C)[C@@]1(C)CC[C@H](O)C(C)(C)[C@@H]1CC3`, the outcome in [1], in experiment [2], in experiment [3], in [4], in [5] and in experiment [6] was Active. Further, the outcome in the experiment on HeLa and in the experiment listed under Homo sapiens was Active. The inhibition entry in experiment [7], in [8], in experiment [9], in experiment [10], in experiment [11] and in [12] was “Active” each time. Besides, the inhibition result in experiment [13], in experiment [14], in experiment [15] and in [16] was “Active” each time.

The values are drawn from ChEMBL document CHEMBL4196177, “Synthesis, Evaluation, and Structure-Activity Relationship Study of Lanosterol Derivatives To Reverse Mutant-Crystallin-Induced Protein Aggregation” (J Med Chem, 2018).
